Measured values published in ChEMBL document CHEMBL1759956, “Rhodium(II) acetate-catalyzed stereoselective synthesis, SAR and anti-HIV activity of novel oxindoles bearing cyclopropane ring” (Eur J Med Chem, 2011).

Assays:
[1] = Cytotoxicity against human TZM-bl cells assessed as cell viability at 20 ug after 48 hrs by MTT assay; format: cell-based; conditions: read-out: Activity
Outline: (§1)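 TZM-bl cells, 3 × 10³ per well, incubated 48 h at 37 °C in 5% CO₂ with or without compound. MTT (5 mg/mL reagent) added for 3 h, then solubilised in 20% SDS/50% DMF in PBS. OD read at 570 nm with 690 nm reference. Viability = [(OD treated − OD virus control)/(OD uninfected − OD virus control)] × 100.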

[2] = Cytotoxicity against human CEM cells expressing green fluorescent protein assessed as cell viability at 50 ug after 48 hrs by MTT assay; format: cell-based, CCRF-CEM; conditions: read-out: Activity
[3] = test system: Human immunodeficiency virus 1; test: Antiviral activity against 0.025 MOI Human immunodeficiency virus 1 infected in human TZM-bl cells at 2 ug/ml after 48 hrs by beta-galactosidase assay; format: functional; conditions: Human immunodeficiency virus 1, TZM-bl
Outline: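 TZM-bl cells, 2.0 × 10⁵ per well, cultured overnight at 37 °C in 5% CO₂. Virus with treatments added for 4 h. Cells then washed twice in serum-free DMEM and refed with DMEM + 10% FCS. Compounds re-added and cells incubated 48 h. Cells fixed in 1% glutaraldehyde for 10 min and stained 24 h at 37 °C. Blue foci counted microscopically; % inhibition = 100 − (foci treated/foci untreated infected × 100). AZT positive control.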

[4] = Cytotoxicity against human TZM-bl cells assessed as cell viability at 100 ug after 48 hrs by MTT assay; format: cell-based; conditions: read-out: Activity; outline: as §1
[5] = Cytotoxicity against human TZM-bl cells assessed as cell viability at 50 ug after 48 hrs by MTT assay; format: cell-based; conditions: read-out: Activity; outline: as §1
[6] = Partition coefficient, log P of the compound; format: physicochemical; conditions: octanol/water
[7] = Cytotoxicity against human CEM cells expressing green fluorescent protein assessed as cell viability at 20 ug after 48 hrs by MTT assay; format: cell-based, CCRF-CEM; conditions: read-out: Activity
[8] = Cytotoxicity against human CEM cells expressing green fluorescent protein assessed as cell viability at 100 ug after 48 hrs by MTT assay; format: cell-based, CCRF-CEM; conditions: read-out: Activity
[9] = test system: Human immunodeficiency virus 1; test: Antiviral activity against 0.05 MOI Human immunodeficiency virus 1 NL4.3 infected in human CEM cells expressing green fluorescent protein at 20 ug/ml after 8 days by fluorometric analysis; format: functional; conditions: Human immunodeficiency virus 1, NL4.3, CCRF-CEM, 192 h
Outline: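 CEM-GFP cells seeded at 2.0 × 10⁵ cells/mL with compounds in duplicate. AZT ([…]) was the positive control; 50% ethanol and distilled water were vehicle controls. Cells incubated at 37 °C in 5% CO₂. On day 5, 0.4 mL of suspension was replaced with 1 mL fresh medium and compounds were re-added, then incubation continued. % inhibition = 100 − (GFP fluorescence treated/untreated infected × 100).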

[10] = Cytotoxicity against human CEM cells expressing green fluorescent protein assessed as cell viability at 10 ug after 48 hrs by MTT assay; format: cell-based, CCRF-CEM; conditions: read-out: Activity
[11] = Cytotoxicity against human TZM-bl cells assessed as cell viability at 10 ug after 48 hrs by MTT assay; format: cell-based; conditions: read-out: Activity; outline: as §1

`O=C1Nc2ccc([N+](=O)[O-])cc2[C@]12C[C@H]2CO` showed a viability at 48 h, 20 ug [1] of 107%, a viability at 48 h, 50 ug [2] of 122% and an inhibition at 2 µg/mL [3] of 5%. For the same compound, the viability at 48 h, 100 ug [4] was 109%, the viability at 48 h, 50 ug [5] was 104% and the logP [6] was 0.54. For the same compound, the viability at 48 h, 20 ug [7] was 127%, the viability at 48 h, 100 ug [8] was 116% and the inhibition at 20 µg/mL [9] was 3%. The viability at 48 h, 10 ug [10] was 119% and the viability at 48 h, 10 ug [11] was 100%.
With `O=C1Nc2ccc([N+](=O)[O-])cc2[C@]12C[C@H]2CCl` the viability at 48 h, 20 ug [1] was 102%, the viability at 48 h, 50 ug [2] was 103% and the inhibition at 2 µg/mL [3] was 6%. It also gave a viability at 48 h, 100 ug [4] of 92%, a viability at 48 h, 50 ug [5] of 101% and a logP [6] of 1.84. The viability at 48 h, 20 ug [7] was 118%, the viability at 48 h, 100 ug [8] was 76% and the inhibition at 20 µg/mL [9] was 4%. The viability at 48 h, 10 ug [10] was 101% and the viability at 48 h, 10 ug [11] was 102%.
`O=C1Nc2ccc(OC(F)(F)F)cc2[C@]12C[C@H]2CCl` showed a viability at 48 h, 20 ug [1] of 95%, a viability at 48 h, 50 ug [2] of 37% and an inhibition at 2 µg/mL [3] of 9%. For the same compound, the viability at 48 h, 100 ug [4] was 60%, the viability at 48 h, 50 ug [5] was 66% and the logP [6] was 3.48. It also gave a viability at 48 h, 20 ug [7] of 74%, a viability at 48 h, 100 ug [8] of 2% and an inhibition at 20 µg/mL [9] of 3%. It also gave a viability at 48 h, 10 ug [10] of 94% and a viability at 48 h, 10 ug [11] of 91%.
`O=C1Nc2ccc(OC(F)(F)F)cc2[C@]12C[C@H]2CO` showed a viability at 48 h, 20 ug [1] of 93%, a viability at 48 h, 50 ug [2] of 33% and an inhibition at 2 µg/mL [3] of 10%. For the same compound, the viability at 48 h, 100 ug [4] was 60%, the viability at 48 h, 50 ug [5] was 62% and the logP [6] was 1.89. It also gave a viability at 48 h, 20 ug [7] of 72%, a viability at 48 h, 100 ug [8] of 3% and an inhibition at 20 µg/mL [9] of 7%. It also gave a viability at 48 h, 10 ug [10] of 91% and a viability at 48 h, 10 ug [11] of 90%.
`Cc1ccc2c(c1)[C@]1(C[C@H]1CCl)C(=O)N2` showed a viability at 48 h, 20 ug [1] of 91%, a viability at 48 h, 50 ug [2] of 85% and an inhibition at 2 µg/mL [3] of 8%. It also gave a viability at 48 h, 100 ug [4] of 87%, a viability at 48 h, 50 ug [5] of 88% and a logP [6] of 2.44. The viability at 48 h, 20 ug [7] was 89%, the viability at 48 h, 100 ug [8] was 81% and the inhibition at 20 µg/mL [9] was 5%. The viability at 48 h, 10 ug [10] was 92% and the viability at 48 h, 10 ug [11] was 93%.
With `Cc1ccc2c(c1)[C@]1(C[C@H]1CO)C(=O)N2` the viability at 48 h, 20 ug [1] was 100%, the viability at 48 h, 50 ug [2] was 100% and the inhibition at 2 µg/mL [3] was 6%. It also gave a viability at 48 h, 100 ug [4] of 93%, a viability at 48 h, 50 ug [5] of 95% and a logP [6] of 1.21. It also gave a viability at 48 h, 20 ug [7] of 101%, a viability at 48 h, 100 ug [8] of 100% and an inhibition at 20 µg/mL [9] of 3%. For the same compound, the viability at 48 h, 10 ug [10] was 105% and the viability at 48 h, 10 ug [11] was 102%.
With `O=C1Nc2ccccc2[C@]12C[C@H]2CO` the viability at 48 h, 20 ug [1] was 98%, the viability at 48 h, 50 ug [2] was 92% and the inhibition at 2 µg/mL [3] was 4%. It also gave a viability at 48 h, 100 ug [4] of 89%, a viability at 48 h, 50 ug [5] of 92% and a logP [6] of 2.19. For the same compound, the viability at 48 h, 20 ug [7] was 95%, the viability at 48 h, 100 ug [8] was 90% and the inhibition at 20 µg/mL [9] was 6%. The viability at 48 h, 10 ug [10] was 96% and the viability at 48 h, 10 ug [11] was 99%.
With `O=C1Nc2ccccc2[C@]12C[C@H]2CCl` the viability at 48 h, 20 ug [1] was 92%, the viability at 48 h, 50 ug [2] was 83% and the inhibition at 2 µg/mL [3] was 7%. The viability at 48 h, 100 ug [4] was 86%, the viability at 48 h, 50 ug [5] was 87% and the logP [6] was 1.95. The viability at 48 h, 20 ug [7] was 87%, the viability at 48 h, 100 ug [8] was 88% and the inhibition at 20 µg/mL [9] was 2%. For the same compound, the viability at 48 h, 10 ug [10] was 91% and the viability at 48 h, 10 ug [11] was 93%.
